b-catenin transl: beta-catenin nuclear translocation modulation; HeLa beta-catenin nuclear translocation, immunofluorescence imaging; nuclear translocation activity, % at 5 µM; hit rate 0.3% among 190,000; AID 1665;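 active = nuclear translocation activity above 50% at 5 µM, with a well cell count of 50 or more; inconclusive = wells under 50 cells across six images, flagged as toxic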;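 note: per-cell ratio of nuclear to cytoplasmic median beta-catenin stain intensity; plate controls were DMSO negative control for no effect and GSK-3 inhibitor IX positive control for full effect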
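Test system: HeLa cells, endogenous beta-catenin; Compound: single 5 µM dose plus 0.02–20 µM confirmation series; Times: compound exposure 24 h at 37°C; Signal: fluorescence imaging of beta-catenin antibody stain plus DAPI; Read-out: % activation, nuclear-to-cytoplasmic median beta-catenin signal ratio per cell.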
Ins promoter up: MIN6 insulin promoter up-regulation | MIN6 insulin promoter-GFP reporter, high-content imaging; active compounds read high | hit rate 0.3% among 190,000 | z-score at 5 µM;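 active = z-score above 3 at 5 µM with at least 500 cells counted in the well; inconclusive = wells under 500 cells, flagged as cytotoxic or low count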
Dynein cargo inh: blocks dynein driven cargo transport along microtubules. 3617.4 mouse cells, GR-EGFP nuclear translocation imaging; test concentration mostly 20 µM; stimulated with dexamethasone, 1 µM; active compounds read low. z-score, hits read low. hit rate 0.47% among 220,000. AID 1381;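 active = plate z-score of nuclear minus cytoplasmic receptor signal below a set negative limit, without overly bright fluorescence or cell loss, cut at about -3.5 in these data, passing the limit was not always enough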;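 note: z-score of nuclear minus cytoplasmic ring GR-EGFP intensity difference per well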
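Medium: Induction medium lacking tetracycline, stripped serum | Probe or stimulus: 1.0 µM final dexamethasone stimulus | Schedule: 48 h induction, then 1 h compound, then 30 min agonist, 37 °C | Signal: Automated 10x imaging of fixed Hoechst-stained cells | Evaluation: Per-cell GR-EGFP intensity, nucleus versus surrounding cytoplasmic ring, well-averaged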
MT stabilize HCS: microtubule stabilization, imaging screen | HeLa tubulin immunostaining HCS, 24 h; share of cells brighter than vehicle mean+2SD | % tubulin-high responders, % at 10 µM | hit rate 0.83% among 200,000;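 active = plate Z-score above 3 for both tubulin-high and condensed-nucleus cell shares, with cell loss under 80%, at 10 µM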;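 note: anti alpha tubulin signal scored within the nucleus-defined area of each cell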
Autophagy HCS: autophagy modulation, high-content screen | MEF GFP-LC3 puncta imaging; test concentration mostly 10 µM | calls only at 10 µM (by protocol) | hit rate 0.98% among 190,000 | AID 463193;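 active = percentage of spot-positive cells more than 3 SD above its plate mean, without a fluorescence outlier flag or 80% toxicity; inconclusive = no clear call, values can overlap the other calls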;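 note: spot-positive cell cutoff set from DMSO-treated cells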
Dynein inh conf: dynein cargo transport inhibition, confirmation. 3617.4 GR-EGFP nuclear translocation imaging, dexamethasone-induced. calls only at 20 µM. AID 463116. hit rate 69% among 1,000. shares compounds with Dynein cargo inh;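 active = inhibition of receptor movement into the nucleus at or above a set limit in both runs, with normal cell brightness and cell count; inconclusive = limit reached in only one run, brightness and count normal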;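 note: dexamethasone at 1 µM final in well for 30 min; nuclear minus cytoplasmic GR-EGFP mean intensity difference in channel 2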
Starred values were filed as active, the others as inactive; i = inactive; ? = inconclusive; . = no result given; + = active, no number. An excerpt weighted towards active compounds, which were near 2.3% of everything screened.

SMILES | b-catenin transl | Ins promoter up | Dynein cargo inh | MT stabilize HCS | Autophagy HCS | Dynein inh conf
CCc1c(-c2ccccc2)[n+](=O)c2c(n1[O-])CCC2 | -0.5 | -0.22 | 0.208 | . | . | .
CCOC(=O)C1=C(c2ccccc2)NC(N)=NC1c1ccc(OCc2ccc(Cl)cc2)c(OC)c1 (centres undefined) | 2.1 | -3.43 | -0.577 | . | . | .
COC(=O)c1cc(=O)n(CCc2ccccc2F)c(=Nc2ccc(F)c(Cl)c2)s1 | . | -0.14 | -4* | 3.7 | i | +
O=C(Nc1ccc(N2CCOCC2)c(Cl)c1)c1ccc([N+](=O)[O-])o1 | 0.9 | 1.57 | -4.48* | 6.5 | i | +
OC(CNC1CCCC1)COCCOc1ccc(Br)cc1 (centres undefined) | 0.0 | -0.51 | -0.402 | . | . | .
Cc1cc(Oc2ccc(-c3ccccc3)cc2)n2ncnc2n1 | 3.5 | -0.21 | -4.7* | 2.7 | i | +
O=C(/C=C/c1ccc(Br)cc1)c1ccco1 | -0.8 | . | -1.98 | 5.2 | i | .
CCCCCCc1cc2cc(C(=O)NC)c(=N)oc2cc1O | . | 1.01 | -7.46* | 4.8 | i | +
CC(C)C[C@H](N)c1nnc(S(=O)(=O)Cc2cccc(F)c2)o1 | 2.1 | 0.43 | -4.95* | 5.9 | i | +
O=C(OCn1ncc(Cl)c(Cl)c1=O)c1ccc(F)cc1 | . | . | -2.91 | 2.0 | i | .
N#CC12COC3(CCCCC3C1(C#N)C#N)OC2=N (centres undefined) | 1.2 | 0.08 | -5.04* | . | . | +
O=[N+]([O-])c1c(Nc2ccc(O)cc2)cc(N2CCOCC2)c2nonc12 | -0.5 | 0.21 | 0.323 | 2.1 | i | .
CCCc1ccc(/C=C2\C(=O)c3ccccc3C(O)=C2C(=O)OCC)cc1 | -0.4 | 0.28 | -3.54* | 4.9 | i | ?
O=C(CN(c1cccc(C(F)(F)F)c1)S(=O)(=O)c1ccc(Cl)c([N+](=O)[O-])c1)NCc1ccccc1Cl | -0.4 | ? | -3.69* | 2.7 | i | i
Cc1cc2cc(CN(CCCO)S(=O)(=O)c3cccc4nsnc34)c(=O)[nH]c2cc1C | -2.5 | 0.65 | -0.579 | 5.0 | i | .
CCCC(=O)Nc1nc2ccc(OCC)cc2s1 | 2.0 | -1.21 | 0.271 | 4.7 | . | .
Cc1[nH]c2ccccc2c1C(=O)CSc1ccccc1 | 0.4 | 0.15 | 0.203 | 3.1 | i | .
COc1cc(/C=C/c2ccc(O)cc2)cc(OC)c1 | 1.3 | -0.16 | . | . | . | .
O=C(O)c1ccc(N/N=C/C2=Cc3ccccc3OC2)cc1 | 1.4 | 0.06 | 0.0404 | . | . | .
COc1ccc(/C=N/NC(=O)c2ccc(Cl)cc2)cc1Cn1cc(Cl)cn1 | -1.3 | 0.35 | 2.49 | 3.4 | i | .
CC(=O)NCc1ccc(C(=O)CCl)cc1 | -0.5 | -0.15 | -6.81* | 4.6 | i | +
O=C(CN1CCN(Cc2ccc(F)cc2)C1=O)NC1CCCC1 | -0.9 | 0.29 | 0.322 | 2.2 | i | .
O=C(C1CC1)N1CCC(C(O)(c2ccccc2)c2ccccc2)CC1 | -6.7 | 0.91 | -0.731 | 1.4 | i | .
N#C/C(=C\c1sc(N2CCOCC2)nc1-c1ccccc1)C(=O)Nc1cccc2ccccc12 | -0.2 | 2.26 | -5.6 | 4.8 | + | ?
CCCS(=O)(=O)c1nnnn1-c1cccc(OC)c1 | 9.2 | 1.27 | -5.5* | 2.1 | i | +
SMILES | b-catenin transl | Ins promoter up | Dynein cargo inh | MT stabilize HCS | Autophagy HCS | Dynein inh conf
CCOC(=O)/C(=C\C=C1/Sc2cc(OCC)c(OCC)cc2N1CC)C(C)=O | 11.5 | . | -3.65 | 80.3 | + | i
CC(=O)N(C)Cc1ccc(C(=O)CCl)cc1 | -1.3 | 1.67 | -4.61 | 2.5 | i | +
CC(=O)N1CCN(Cc2nc3cc(NC(=O)Nc4ccccc4)ccc3n2C)CC1 | -0.5 | 0.58 | 2.54 | 3.5 | i | .
CNC(=O)COC(=O)c1ccccc1C(=O)c1ccc(Cl)c([N+](=O)[O-])c1 | 4.2 | -2.54 | -4.3* | 3.5 | i | +
Cc1cc(C)c(-c2csc(NC(=O)c3cc([N+](=O)[O-])ccc3N3CCOCC3)n2)c(C)c1 | . | -2.21 | -1.19 | 2.4 | i | .
O=C(CC1(O)C(=O)N(CCc2ccccc2)c2ccccc21)c1ccccn1 (centres undefined) | 1.1 | 0.23 | -0.481 | 3.7 | i | .
CS(=O)(=O)n1nc(-c2ccc(Cl)cc2)nc1N | -2.2 | 1.19 | -0.126 | 1.8 | i | .

Bioassay records as filed in PubChem.
